Source: ChEMBL document CHEMBL4725407, “New cannabinoid receptor antagonists as pharmacological tool” (Bioorg Med Chem, 2020)
Calls of active or inactive are those of the source. No cut-off for these calls is given here.

Legend:
Mus musculus = species on record: Mus musculus; assay: Antagonist activity at cannabinoid receptor in ICR mouse vas deferens assessed as reduction of WIN55212-2-induced inhibition of electrically evoked contraction at 1 uM incubated for 10 mins prior to WIN55212-2 addition; assay type: tissue-based
Cannabinoid receptor 2 = Cannabinoid receptor 2 (Homo sapiens, UniProt P34972); assay: Displacement of [3H]CP55940 from human CB2R transfected in HEK293EBNA cell membrane incubated for 90 mins by Microbeta TriLux based luminescence analysis; assay type: cell membranes, HEK293-EBNA
Sequence of Cannabinoid receptor 2 (P34972 whole entry): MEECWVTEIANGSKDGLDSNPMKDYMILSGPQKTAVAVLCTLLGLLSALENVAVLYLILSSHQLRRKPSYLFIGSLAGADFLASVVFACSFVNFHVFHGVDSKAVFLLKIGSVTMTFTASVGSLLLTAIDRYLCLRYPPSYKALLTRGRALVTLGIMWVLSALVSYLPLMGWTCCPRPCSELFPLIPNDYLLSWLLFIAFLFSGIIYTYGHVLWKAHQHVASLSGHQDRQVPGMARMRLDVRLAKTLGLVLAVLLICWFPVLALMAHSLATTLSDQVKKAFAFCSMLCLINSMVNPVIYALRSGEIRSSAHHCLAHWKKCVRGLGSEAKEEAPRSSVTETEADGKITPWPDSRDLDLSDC

HEK293-EBNA = assay: Selectivity index, ratio of Ki for human CB1R transfected in HEK293EBNA cell membrane to ratio of Ki for human CB2R transfected in HEK293EBNA cell membrane incubated for 90 mins by Microbeta TriLux based luminescence analysis
How it was run: (§1)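 Membranes of HEK293EBNA cells expressing human CB1 (~0.415 mg/mL protein) or CB2 (~0.18 mg/mL) incubated 90 min at 30 °C with [³H]-CP55940 (0.54 nM CB1; 0.33 nM CB2) and competitor, in Tris buffer pH 7.4 with EDTA, MgCl₂, BSA. Filtered, washed, bound radioactivity counted; IC50 by curve fitting, Ki by Cheng–Prusoff; selectivity = Ki CB1/Ki CB2.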

Cannabinoid receptor 1 [1] = target: T1, Cannabinoid receptor 1 (Homo sapiens, UniProt P21554); assay: Displacement of [3H]CP55940 from human CB1R transfected in HEK293EBNA cell membranes incubated for 90 mins by Microbeta TriLux based luminescence analysis; design: species or system HEK293-EBNA
T1 sequence (P21554 whole entry): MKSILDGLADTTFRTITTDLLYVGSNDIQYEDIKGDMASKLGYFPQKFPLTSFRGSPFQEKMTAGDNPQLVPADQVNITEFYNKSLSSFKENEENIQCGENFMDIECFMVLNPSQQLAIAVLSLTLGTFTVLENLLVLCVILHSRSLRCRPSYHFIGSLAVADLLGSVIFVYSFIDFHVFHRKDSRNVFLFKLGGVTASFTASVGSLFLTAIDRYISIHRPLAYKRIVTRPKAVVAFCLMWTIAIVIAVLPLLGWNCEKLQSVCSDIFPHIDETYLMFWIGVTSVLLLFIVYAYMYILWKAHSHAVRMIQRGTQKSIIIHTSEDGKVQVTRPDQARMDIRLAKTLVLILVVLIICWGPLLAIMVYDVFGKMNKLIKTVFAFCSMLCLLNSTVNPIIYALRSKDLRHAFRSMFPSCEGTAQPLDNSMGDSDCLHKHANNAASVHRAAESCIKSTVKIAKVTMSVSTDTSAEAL

MC3T3-E1 = assay: Cytotoxicity against mouse MC3T3-E1 cell assessed as reduction in cell viability at 1 uM incubated for 48 hrs by MTT assay; assay type: cell-based; conditions: mc3t3-e1, 48 h
How it was run: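 MC3T3-E1 cells in 96-well plates, 24 h in DMEM/10% FBS, then 48 h with compound at 10⁻⁶ M or vehicle; viability by MTT reduction; three experiments in sextuplicate.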

[2] = target: Cannabinoid receptor 2 (Mus musculus) (UniProt P47936); assay: Agonist activity at CB2 receptor in mouse MC3T3-E1 cells assessed as induction of bone activity by measuring increase in collagen I gene expression at 1 uM incubated for 72 hrs by real time PCR analysis; assay type: cell-based
Sequence of Cannabinoid receptor 2 (Mus musculus) (P47936 whole entry): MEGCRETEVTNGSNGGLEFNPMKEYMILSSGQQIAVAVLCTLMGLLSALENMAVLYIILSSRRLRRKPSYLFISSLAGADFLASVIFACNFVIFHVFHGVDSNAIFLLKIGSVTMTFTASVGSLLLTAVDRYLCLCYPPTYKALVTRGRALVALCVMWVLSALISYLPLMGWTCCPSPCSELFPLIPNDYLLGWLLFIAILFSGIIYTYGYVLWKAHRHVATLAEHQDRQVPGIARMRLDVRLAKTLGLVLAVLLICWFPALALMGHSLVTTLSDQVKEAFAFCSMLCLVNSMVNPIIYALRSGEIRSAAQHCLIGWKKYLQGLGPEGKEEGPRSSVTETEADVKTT
How it was run: (§2)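 MC3T3-E1 cells in DMEM/10% FBS for 24 h; attached cells moved to osteogenic medium (50 μg/mL ascorbic acid, 10⁻⁹ M dexamethasone, 10 mM β-glycerophosphate) with agent (HU308 10⁻⁶–10⁻⁸ M; antagonists 10⁻⁶ M) or vehicle, 72 h at 37 °C, 5% CO₂. Collagen type I mRNA from total RNA by RT-qPCR, ΔΔCT relative quantification; three experiments in triplicate.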

[3] = target: Cannabinoid receptor 2 (Mus musculus) (UniProt P47936); assay: Antagonist activity at CB2 receptor in mouse MC3T3-E1 cells assessed as inhibition of HU308-induced collagen I gene expression at 1 uM pretreated with compound and HU308 for 24 hrs followed by further incubation with HU308 for 48 hrs by real time PCR analysis; assay type: cell-based; conditions: filed as antagonist, time 72.0 hrs
How it was run: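 MC3T3-E1 cells seeded 24 h in DMEM/10% FBS, then pre-treated 24 h in osteogenic medium (ascorbic acid, dexamethasone, β-glycerophosphate) with 10⁻⁶ M antagonist plus HU308 10⁻⁸ M; medium then replaced by osteogenic medium with HU308 10⁻⁸ M alone (controls vehicle) for 48 h more. Collagen I mRNA by RT-qPCR, ΔΔCT; three experiments in triplicate.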

[4] = target: Cannabinoid receptor 2 (Mus musculus) (UniProt P47936); assay: Agonist activity at CB2 receptor in mouse MC3T3-E1 cells assessed as induction of bone activity by measuring increase in collagen I gene expression at 0.01 to 1 uM incubated for 72 hrs by real time PCR analysis; assay type: cell-based; conditions: filed as agonist, dose microM 0.01-1, time 72.0 hrs; how it was run: as §2
Cannabinoid receptor 1 [5] = target: T1, Cannabinoid receptor 1; assay: Displacement of [3H]CP55940 from human CB1R transfected in HEK293EBNA cell membrane incubated for 90 mins by Microbeta TriLux based luminescence analysis relative to control; assay type: cell membranes; conditions: HEK293-EBNA; how it was run: as §1

SMILES | inhibition (Mus musculus) | Ki (Cannabinoid receptor 2) | Ratio Ki (HEK293-EBNA) | Ki (Cannabinoid receptor 1 [1]) | inhibition (Mus musculus; filed as antagonist) | also measured
COc1ccc(COc2n[nH]c3ccc([N+](=O)[O-])cc23)cc1 | inactive | 1.8 µM | > 22.2 | > 40 µM |  | 
Nc1ccc2c(c1)c(OCc1ccccc1)nn2Cc1ccccc1 |  |  | 2.5 |  | Active | 
c1ccc2cc(COc3nn(CCC4CCCCC4)c4ccccc34)ccc2c1 | inactive | > 40 µM | < 0.004 | 0.15 µM |  | 
CCCCCn1nc(OCc2ccc3ccccc3c2)c2cc([N+](=O)[O-])ccc21 | inactive |  | 1.2 |  |  | 
CCCn1nc(OCc2ccc3ccccc3c2)c2cc(N)ccc21 | inactive | 2.9 µM | 0.6 | 1.6 µM |  | 
c1ccc2cc(COc3n[nH]c4ccccc34)ccc2c1 | inactive | 7 µM | 3.1 | 21.7 µM |  | 
CCCCCOc1nn(CCCCC)c2ccc([N+](=O)[O-])cc12 | inactive |  | 1.9 |  |  | 
Cc1c(C(=O)NN2CCCCC2)nn(-c2ccc(Cl)cc2Cl)c1-c1ccc(I)cc1 |  |  |  |  | Active | 
Cn1nc(OCc2cccc3ccccc23)c2cc([N+](=O)[O-])ccc21 |  | 0.25 µM | > 160 | ≥ 40 µM | Active | 
c1ccc2c(COc3n[nH]c4ccccc34)cccc2c1 | inactive | 0.44 µM | 3.6 | 1.6 µM |  | 
Cn1nc(OCc2ccc3ccccc3c2)c2ccccc21 |  | 10.1 µM | 0.4 | 4 µM | Active | 
O=[N+]([O-])c1ccc2c(c1)c(OCc1ccc3ccccc3c1)nn2Cc1ccccc1 | inactive |  | > 25 |  |  | 
CCCn1nc(OCc2ccc3ccccc3c2)c2cc([N+](=O)[O-])ccc21 |  | 0.47 µM | 0.8 | 0.356 µM | Active | Activity (MC3T3-E1): Non-Toxic; Activity [2]: inactive; inhibition [3]: Active
CCCCCn1nc(OCc2ccc(OC)cc2)c2cc([N+](=O)[O-])ccc21 |  |  | 1.6 |  | Active | 
c1ccc2c(c1)c(OCC1CCCCC1)nn2CC1CCCCC1 | inactive |  | 0.2 |  |  | 
CCCCCCC(C)(C)c1cc(OC)c([C@H]2C=C(CO)[C@H]3C[C@@H]2C3(C)C)c(OC)c1 |  |  |  |  |  | Activity [4]: Active
O=[N+]([O-])c1ccc2[nH]nc(OCc3ccc4ccccc4c3)c2c1 | inactive | 5 µM | 2.7 | 13.6 µM |  | 
Cn1nc(OCc2ccc3ccccc3c2)c2cc([N+](=O)[O-])ccc21 |  | 3.5 µM | > 11.4 | > 40 µM | Active | 
O=[N+]([O-])c1ccc2c(c1)c(OCc1ccccc1)nn2Cc1ccccc1 | inactive |  | 3 |  |  | 
O=[N+]([O-])c1ccc2[nH]nc(OCc3cccc4ccccc34)c2c1 |  | 0.9 µM | > 44.4 | > 40 µM | Active | inhibition (Cannabinoid receptor 1 [5]): 38%
O=[N+]([O-])c1ccc2c(c1)c(OCC1CCCCC1)nn2Cc1ccccc1 |  |  | > 444 |  | Active | Activity (MC3T3-E1): Non-Toxic; Activity [2]: inactive; inhibition [3]: Active
c1ccc(COc2nn(Cc3ccccc3)c3ccccc23)cc1 | inactive |  | 0.7 |  |  | 
Cn1nc(OCCc2ccccc2)c2cc([N+](=O)[O-])ccc21 | inactive | 1.2 µM | > 33.3 | > 40 µM |  | inhibition (Cannabinoid receptor 1 [5]): 25%
COc1ccc(COc2n[nH]c3ccccc23)cc1 | inactive | 4.5 µM | 4.7 | 21 µM |  | 
